ChEMBL document CHEMBL1147364, “An antifungal bibenzyl from the New Zealand liverwort, Plagiochila stephensoniana. Bioactivity-directed isolation, synthesis, and analysis” (J Nat Prod, 1993)
In brackets after ≈: the same amount, converted by molar mass. Activity calls are given as the source filed them. No cut-off for these calls is given here.

Experiments:
Escherichia coli [1] = test: Antibacterial activity against Escherichia coli at 60 ug/disk by disk diffusion assay; type: functional, organism-based
Method in brief: (§1)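 Sample solution dried onto 6-mm filter paper disks at the stated loading. Disks placed on agar plates seeded with the test organism, then incubated. Read-out is the width of the inhibition zone around the disk, in mm.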

Bacillus subtilis [2] = test: Antibacterial activity against Bacillus subtilis at 300 ug/disk by disk diffusion assay; type: functional; conditions: for zone of inhibition at 300 µg/disc: read-out: IZ; method in brief: as §1
Amorphotheca resinae [3] = test: Antifungal activity against Cladosporium resinae 10100 at 300 ug/disk by disk diffusion assay; type: functional, organism-based; method in brief: as §1
Amorphotheca resinae [4] = test: Antifungal activity against Cladosporium resinae 10100 at 60 ug/disk by disk diffusion assay; type: functional; conditions: for zone of inhibition at 60 µg/disc: read-out: IZ; method in brief: as §1
[5] = test system: Trichophyton mentagrophytes; test: Antifungal activity against Trichophyton mentagrophytes 10100 by tube assay method; type: functional
Method in brief: (§2)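 MIC by standard tube dilution assay. Minimum fungicidal concentration is also reported in µg/ml.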

[6] = Cytotoxicity against african green monkey BSC cells at 60 ug/mL after 24 hrs; type: cell-based; conditions: chlorocebus aethiops
Method in brief: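 Sample on 6-mm filter paper disks placed directly on BSC-1 monkey kidney cells, incubated 24 h, examined by inverted microscope. Cytotoxic zone scored as +, ++, +++ or whole well.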

Candida albicans [7] = test: Antifungal activity against Candida albicans 10261 by tube assay method; type: functional; method in brief: as §2
P388 = test: Cytotoxicity against mouse P388 cells after 72 hrs by MTT assay; type: functional, cell-based; conditions: P388, 72 h
Method in brief: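 P-388 murine leukemia cells incubated 72 h with a 2-fold dilution series of sample. Growth read by MTT tetrazolium staining absorbance. IC50 (µg/ml) is the concentration reducing growth to 50% of a solvent control.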

[8] = test system: Trichophyton mentagrophytes; test: Antifungal activity against Trichophyton mentagrophytes 10100 at 60 ug/disk by disk diffusion assay; type: functional; conditions: for zone of inhibition at 60 µg/disc: read-out: IZ; method in brief: as §1
[9] = test system: Trichophyton mentagrophytes; test: Antifungal activity against Trichophyton mentagrophytes 10100 at 300 ug/disk by disk diffusion assay; type: functional; conditions: for zone of inhibition at 300 µg/disc: read-out: IZ; method in brief: as §1
Candida albicans [10] = test: Antifungal activity against Candida albicans 10261 at 300 ug/disk by disk diffusion assay; type: functional; conditions: for zone of inhibition at 300 µg/disc: read-out: IZ; method in brief: as §1
Bacillus subtilis [11] = test: Antibacterial activity against Bacillus subtilis at 60 ug/disk by disk diffusion assay; type: functional; conditions: for zone of inhibition at 60 µg/disc: read-out: IZ; method in brief: as §1
Candida albicans [12] = test: Antifungal activity against Candida albicans 10261 at 60 ug/disk by disk diffusion assay; type: functional; conditions: for zone of inhibition at 60 µg/disc: read-out: IZ; method in brief: as §1
[13] = test system: Trichophyton mentagrophytes; test: Antifungal activity against Trichophyton mentagrophytes 10100 at 100 units/disk by disk diffusion assay; type: functional, organism-based
Method in brief: (§3)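 Sample solution dried onto 6-mm filter-paper disks, which are laid on seeded agar Petri dishes and incubated.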

Amorphotheca resinae [14] = test: Antifungal activity against Cladosporium resinae 10100 at 100 units/disk by disk diffusion assay; type: functional, organism-based; method in brief: as §3
Gloeophyllum trabeum = test: Antifungal activity against Gloeophyllum trabeum; type: functional, organism-based
Poliovirus 1 = test: Antiviral activity against Poliovirus type 1 infected in african green monkey BSC cells assessed as inhibition of virus-induced cytopathic effect; type: functional, organism-based
Method in brief: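 Sample is dried onto 6-mm filter-paper disks and placed directly on BSC-1 (African green monkey kidney) cell monolayers. Cells are infected with Polio Type I (Pfizer vaccine strain) and incubated 24 h. Wells are examined by inverted microscope for a zone of viral and/or cytotoxic inhibition around the disk. Cytotoxicity is scored as zone size (+, ++, +++, whole well).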

Candida albicans [15] = test: Antifungal activity against Candida albicans 10261 at 2.4 ug/disk by disk diffusion assay; type: functional, organism-based; method in brief: as §1
Candida albicans [16] = test: Antifungal activity against Candida albicans 10261 at 12 ug/disk by disk diffusion assay; type: functional; conditions: for zone of inhibition at 12 µg/disc: read-out: IZ; method in brief: as §1
Bacillus subtilis [17] = test: Antibacterial activity against Bacillus subtilis at 2.4 ug/disk by disk diffusion assay; type: functional, organism-based; method in brief: as §1
Pseudomonas aeruginosa = test: […] aeruginosa at 60 ug/disk by disk diffusion assay; type: functional, organism-based; method in brief: as §1
Bacillus subtilis [18] = test: Antibacterial activity against Bacillus subtilis at 12 ug/disk by disk diffusion assay; type: functional; conditions: read-out: IZ; method in brief: as §1
Postia placenta = test: Antifungal activity against Poria placenta; type: functional, organism-based; conditions: Rhodonia placenta
[19] = test system: Trichophyton mentagrophytes; test: Antifungal activity against Trichophyton mentagrophytes 10100 at 2.4 ug/disk by disk diffusion assay; type: functional; conditions: for zone of inhibition at 2.4 µg/disc: read-out: IZ; method in brief: as §1
Human alphaherpesvirus 1 = test: Antiviral activity against Herpes simplex virus type 1 ATCC VR 733 infected in african green monkey BSC cells assessed as inhibition of virus-induced cytopathic effect; type: functional, organism-based
Method in brief: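 Sample dried onto 6-mm filter paper disks placed directly on BSC-1 (African green monkey kidney) cell monolayers, which were infected with HSV type 1 (ATCC VR 733). After 24 h incubation, examined by inverted microscope. Zone of viral and/or cytotoxic inhibition around the disk recorded.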

[20] = test system: Trichophyton mentagrophytes; test: Antifungal activity against Trichophyton mentagrophytes 10100 at 12 ug/disk by disk diffusion assay; type: functional; conditions: read-out: IZ; method in brief: as §1
Bacillus subtilis [21] = test: Antibacterial activity against Bacillus subtilis at 30 ug/disk by disk diffusion assay; type: functional; conditions: read-out: IZ; method in brief: as §1
Escherichia coli [22] = test: Antibacterial activity against Escherichia coli at 10 ug/disk by disk diffusion assay; type: functional, organism-based; method in brief: as §3

Molecule	Activity (Escherichia coli [1])	Activity (Bacillus subtilis [2])	Activity (Amorphotheca resinae [3])	Activity (Amorphotheca resinae [4])	MFC [5] [µg/mL]	MIC [5] [µg/mL]	Activity [6]	MFC (Candida albicans [7]) [µg/mL]	MIC (Candida albicans [7]) [µg/mL]	IC50 (P388) [µg/mL]	Activity [8]	Activity [9]	Activity (Candida albicans [10])	Activity (Bacillus subtilis [11])	Activity (Candida albicans [12])	zone of inhibition at 60 µg/disc [8] [mm]	further results
COc1cccc(CCc2ccc(O[Si](C)(C)C(C)(C)C)cc2)c1	inactive	inactive	inactive	inactive	> 1000	> 1000	Not Active	> 1000	> 1000	> 25	inactive	inactive	inactive	inactive	inactive		
C(=C\c1ccccc1)/c1ccccc1	inactive	inactive	inactive	inactive							inactive	inactive	inactive	inactive	inactive		
NYSTATIN					62.5	62.5		31.2	31.2								inhibition zone (IZ) [13]: 8 mm; inhibition zone (IZ) (Amorphotheca resinae [14]): 10 mm
COc1cccc(CCc2ccc(O)cc2)c1	inactive				62.5 (≈ 274 µM)	62.5 (≈ 274 µM)		125 (≈ 548 µM)	125 (≈ 548 µM)	> 25						7	IC50 (Gloeophyllum trabeum): 87 µg/mL (≈ 381 µM); zone of inhibition at 300 µg/disc (Bacillus subtilis [2]): 5 mm; Activity (Poliovirus 1): inactive; Activity (Candida albicans [15]): inactive; zone of inhibition at 60 µg/disc (Amorphotheca resinae [4]): 2 mm; zone of inhibition at 12 µg/disc (Candida albicans [16]): 2 mm; zone of inhibition at 300 µg/disc [9]: 7 mm; Activity (Bacillus subtilis [17]): inactive; Activity (Pseudomonas aeruginosa): inactive; zone of inhibition at 12 µg/disc (Bacillus subtilis [18]): 3 mm; zone of inhibition at 300 µg/disc (Candida albicans [10]): 10 mm; IC50 (Postia placenta): 11 µg/mL (≈ 48.2 µM); zone of inhibition at 60 µg/disc (Bacillus subtilis [11]): 5 mm; Activity [19]: inactive; Activity (Human alphaherpesvirus 1): inactive; zone of inhibition at 12 µg/disc [20]: 7 mm; zone of inhibition at 60 µg/disc (Candida albicans [12]): 10 mm
COc1ccc(CCc2cccc(OC)c2)cc1	inactive	inactive		inactive			Not Active				inactive	inactive	inactive	inactive	inactive		
COc1cccc(/C=C\c2ccc(O[Si](C)(C)C(C)(C)C)cc2)c1	inactive	inactive	inactive	inactive			Not Active				inactive	inactive	inactive	inactive	inactive		
COc1cccc(/C=C/c2ccc(O[Si](C)(C)C(C)(C)C)cc2)c1	inactive	inactive	inactive	inactive			Not Active				inactive	inactive	inactive	inactive	inactive		
COc1cccc(/C=C/c2ccc(O)cc2)c1 [(E)-5-METHOXY-4'-STILBENOL]	inactive				31.2 (≈ 138 µM)	31.2 (≈ 138 µM)		125 (≈ 552 µM)	31.2 (≈ 138 µM)	9.9 (≈ 43.8 µM)						6	zone of inhibition at 300 µg/disc (Bacillus subtilis [2]): 6 mm; Activity (Candida albicans [15]): inactive; zone of inhibition at 60 µg/disc (Amorphotheca resinae [4]): 2 mm; Activity (Candida albicans [16]): inactive; zone of inhibition at 300 µg/disc [9]: 10 mm; Activity (Bacillus subtilis [17]): inactive; zone of inhibition at 12 µg/disc (Bacillus subtilis [18]): 2 mm; zone of inhibition at 300 µg/disc (Candida albicans [10]): 7 mm; zone of inhibition at 60 µg/disc (Bacillus subtilis [11]): 4 mm; zone of inhibition at 2.4 µg/disc [19]: 2 mm; zone of inhibition at 12 µg/disc [20]: 8 mm; zone of inhibition at 60 µg/disc (Candida albicans [12]): 2 mm
O=C(N[C@H](CO)[C@H](O)c1ccc([N+](=O)[O-])cc1)C(Cl)Cl [CHLORAMPHENICOL]																	zone of inhibition at 30 µg/disc (Bacillus subtilis [21]): 12 mm
COc1cccc(/C=C\c2ccc(O)cc2)c1					15.6 (≈ 69 µM)	12.6 (≈ 55.8 µM)		62.5 (≈ 276 µM)	31.2 (≈ 138 µM)	16.3 (≈ 72 µM)						10	zone of inhibition at 300 µg/disc (Bacillus subtilis [2]): 9 mm; Activity (Candida albicans [15]): inactive; zone of inhibition at 60 µg/disc (Amorphotheca resinae [4]): 3 mm; zone of inhibition at 12 µg/disc (Candida albicans [16]): 2 mm; zone of inhibition at 300 µg/disc [9]: 10 mm; Activity (Bacillus subtilis [17]): inactive; zone of inhibition at 12 µg/disc (Bacillus subtilis [18]): 4 mm; zone of inhibition at 300 µg/disc (Candida albicans [10]): 7 mm; zone of inhibition at 60 µg/disc (Bacillus subtilis [11]): 9 mm; zone of inhibition at 2.4 µg/disc [19]: 5 mm; zone of inhibition at 12 µg/disc [20]: 7 mm; zone of inhibition at 60 µg/disc (Candida albicans [12]): 7 mm
CO[C@@]12[C@H](COC(N)=O)C3=C(C(=O)C(C)=C(N)C3=O)N1C[C@@H]1N[C@@H]12 [MITOMYCIN]										0.02 (≈ 0.0598 µM)							
Cc1cccc(O)c1 [METACRESOL]	inactive	inactive		inactive			Not Active					inactive	inactive	inactive	inactive	2	
GENTAMICIN																	inhibition zone (IZ) (Escherichia coli [22]): 8 mm
